Source: ChEMBL document CHEMBL4396951, “Optimization and anti-inflammatory evaluation of methyl gallate derivatives as a myeloid differentiation protein 2 inhibitor” (Bioorg Med Chem, 2019)
pIC50: −log10 of the molar value. Activity calls are given as the source filed them. No cut-off for these calls is given here.

How the values were obtained:
Peritoneal macrophage [1] = assay: Antiinflammatory activity in C57BL/6 mouse primary peritoneal macrophages assessed as inhibition of LPS-induced IL-6 production preincubated for 30 mins followed by LPS stimulation and measured after 24 hrs by sandwich ELISA; format: functional, cell-based
Summary of the method: (§1)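 Thioglycollate-elicited mouse peritoneal macrophages in RPMI-1640/10% FBS. Compound pretreatment for 30 min (10 μM for single-point screening, graded concentrations for dose-response), then 0.5 μg/mL LPS for 24 h. TNF-α and IL-6 in culture medium measured by sandwich ELISA and normalized to total protein in cell lysates; n = 3.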

Peritoneal macrophage [2] = assay: Antiinflammatory activity in C57BL/6 mouse primary peritoneal macrophages assessed as inhibition of LPS-induced TNFalpha mRNA expression preincubated for 30 mins followed by LPS stimulation and measured after 6 hrs by qRT-PCR analysis; format: functional, cell-based
Summary of the method: (§2)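 Thioglycollate-elicited peritoneal macrophages (C57BL/6 mice, 3 mL 6% thioglycollate i.p.), harvested by PBS/30 μM EDTA lavage, cultured in RPMI-1640 with 10% FBS at 37 °C, 5% CO2. Pretreatment with compound at graded concentrations for 30 min, then LPS for 6 h. TRIZOL RNA extraction; qRT-PCR with values normalized to β-actin mRNA.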

Peritoneal macrophage [3] = assay: Antiinflammatory activity in C57BL/6 mouse primary peritoneal macrophages assessed as inhibition of LPS-induced IL-6 production at 10 uM preincubated for 30 mins followed by LPS stimulation and measured after 24 hrs by sandwich ELISA relative to control; format: functional; conditions: C57BL/6, Peritoneal macrophage; summary of the method: as §1
Peritoneal macrophage [4] = assay: Antiinflammatory activity in C57BL/6 mouse primary peritoneal macrophages assessed as inhibition of LPS-induced MCP1 mRNA expression preincubated for 30 mins followed by LPS stimulation and measured after 6 hrs by qRT-PCR analysis; format: functional, cell-based; summary of the method: as §2
Peritoneal macrophage [5] = assay: Antiinflammatory activity in C57BL/6 mouse primary peritoneal macrophages assessed as inhibition of LPS-induced TNFalpha production at 10 uM preincubated for 30 mins followed by LPS stimulation and measured after 24 hrs by sandwich ELISA relative to control; format: functional; conditions: C57BL/6, Peritoneal macrophage; summary of the method: as §1
Mus musculus [6] = assay: Antiinflammatory activity in oral dosed LPS-induced C57BL/6 mouse model of acute lung injury assessed as reduction in IL-6 levels in BALF for 3 days followed by LPS-stimulation measured after 6 hrs; format: functional, organism-based
Summary of the method: (§3)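 Male C57BL/6 mice (18–22 g) randomized to four groups. Compound given orally in 0.5% CMC-Na at 10 or 20 mg/kg/day for 3 consecutive days; controls received vehicle. LPS challenge; killed 6 h later. Left-lung BALF (saline 3 × 0.5 mL) centrifuged at 1000 rpm, 10 min, 4 °C: supernatant used for protein and ELISA TNF-α/IL-6, pellet for total cell count. Serum cytokines also measured by ELISA. Wet/dry ratio from middle right lobe dried at 65 °C for 72 h. Lung sections (5 μm) stained with H&E or for CD68 by IHC (citrate antigen retrieval, pH 6.5; DAB detection); n = 3.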

Peritoneal macrophage [7] = assay: Antiinflammatory activity in C57BL/6 mouse primary peritoneal macrophages assessed as inhibition of LPS-induced ICAM1 mRNA expression preincubated for 30 mins followed by LPS stimulation and measured after 6 hrs by qRT-PCR analysis; format: functional, cell-based; summary of the method: as §2
Mus musculus [8] = assay: Antiinflammatory activity in oral dosed LPS-induced C57BL/6 mouse model of acute lung injury assessed as reduction in MCP-1 mRNA expression in lung tissue after 6 hrs by qRT-PCR analysis; format: functional, organism-based
Summary of the method: (§4)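 Male C57BL/6 mice dosed orally with compound (10 or 20 mg/kg/day in 0.5% CMC-Na, 3 days), then LPS challenge. Lungs harvested 6 h later; RNA extracted with TRIZOL and TNF-α, IL-6, ICAM-1, VCAM-1 and MCP-1 mRNA measured by qRT-PCR.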

Mus musculus [9] = assay: Antiinflammatory activity in oral dosed LPS-induced C57BL/6 mouse model of acute lung injury assessed as reduction in ICAM-1 mRNA expression in lung tissue after 6 hrs by qRT-PCR analysis; format: functional, organism-based; summary of the method: as §4
Mus musculus [10] = assay: Antiinflammatory activity in oral dosed LPS-induced C57BL/6 mouse model of acute lung injury assessed as reduction in IL-6 levels in serum for 3 days followed by LPS-stimulation measured after 6 hrs; format: functional, organism-based; summary of the method: as §3
Peritoneal macrophage [11] = assay: Antiinflammatory activity in C57BL/6 mouse primary peritoneal macrophages assessed as inhibition of LPS-induced TNFalpha production preincubated for 30 mins followed by LPS stimulation and measured after 24 hrs by sandwich ELISA; format: functional, cell-based; summary of the method: as §1
Mus musculus [12] = assay: Antiinflammatory activity in oral dosed LPS-induced C57BL/6 mouse model of acute lung injury assessed as reduction in TNF-alpha mRNA expression in lung tissue after 6 hrs by qRT-PCR analysis; format: functional, organism-based; summary of the method: as §4
Mus musculus [13] = species: Mus musculus; assay: Inhibition of MAPK in C57BL/6 mouse primary peritoneal macrophages assessed as reduction in JNK phosphorylation at 10 uM preincubated for 30 mins followed by LPS-stimulation measured after 20 mins by Western blot analysis
Summary of the method: (§5)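 Peritoneal macrophages pretreated with vehicle (DMSO) or 10 μM compound for 30 min, then 0.5 μg/mL LPS for 20 min. Total protein run on 10% SDS-PAGE and blotted to PVDF. p-JNK/JNK, p-p38/p38 and p-ERK/ERK detected by western blot and quantified by densitometry; n = 3.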

Mus musculus [14] = assay: Antiinflammatory activity in oral dosed LPS-induced C57BL/6 mouse model of acute lung injury assessed as reduction in IL-6 mRNA expression in lung tissue after 6 hrs by qRT-PCR analysis; format: functional, organism-based; summary of the method: as §4
Mus musculus [15] = assay: Antiinflammatory activity in LPS-induced C57BL/6 mouse model of acute lung injury assessed as reduction in macrophage infiltration by measuring CD68 expression at 10 to 20 mg/kg/day, po for 3 days followed by LPS-stimulation measured after 6 hrs by immunohistochemistry; format: functional, organism-based; summary of the method: as §3
Mus musculus [16] = species: Mus musculus; assay: Inhibition of MAPK in C57BL/6 mouse primary peritoneal macrophages assessed as reduction in ERK phosphorylation at 10 uM preincubated for 30 mins followed by LPS-stimulation measured after 20 mins by Western blot analysis; summary of the method: as §5
Peritoneal macrophage [17] = assay: Antiinflammatory activity in C57BL/6 mouse primary peritoneal macrophages assessed as inhibition of LPS-induced VCAM1 mRNA expression preincubated for 30 mins followed by LPS stimulation and measured after 6 hrs by qRT-PCR analysis; format: functional, cell-based; summary of the method: as §2
Mus musculus [18] = species: Mus musculus; assay: Inhibition of MAPK in C57BL/6 mouse primary peritoneal macrophages assessed as reduction in P38 phosphorylation at 10 uM preincubated for 30 mins followed by LPS-stimulation measured after 20 mins by Western blot analysis; summary of the method: as §5
Mus musculus [19] = assay: Antiinflammatory activity in LPS-induced C57BL/6 mouse model of acute lung injury assessed as reduction in total cells in BALF at 10 to 20 mg/kg/day, po for 3 days followed by LPS-stimulation measured after 6 hrs by cell counting based method; format: functional, organism-based; summary of the method: as §3
Mus musculus [20] = assay: Antiinflammatory activity in LPS-induced C57BL/6 mouse model of acute lung injury assessed as reduction in total protein levels in BALF at 10 to 20 mg/kg/day, po for 3 days followed by LPS-stimulation measured after 6 hrs; format: functional, organism-based; summary of the method: as §3
BEAS-2B = assay: Cytotoxicity against human BEAS2B cells up to 50 uM; format: cell-based
Summary of the method: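 BEAS-2B cells pretreated with compound at graded concentrations up to 50 μM for 30 min, then incubated without LPS for 24 h; compared against a DMSO group; n = 3.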

Mus musculus [21] = assay: Antiinflammatory activity in oral dosed LPS-induced C57BL/6 mouse model of acute lung injury assessed as reduction in TNFalpha levels in BALF for 3 days followed by LPS-stimulation measured after 6 hrs; format: functional, organism-based; summary of the method: as §3
Mus musculus [22] = assay: Antiinflammatory activity in LPS-induced C57BL/6 mouse model of acute lung edema assessed as decrease in lung wet/dry ratio at 20 mg/kg/day, po for 3 days followed by LPS-stimulation measured after 6 hrs; format: functional, organism-based; summary of the method: as §3
[23] = Stability of compound in pH 7.4 phosphate buffer at 20 uM measured up to 25 mins by UV-VIS spectroscopy; format: physicochemical; conditions: pH 7.4, 25 min
Mus musculus [24] = assay: Antiinflammatory activity in oral dosed LPS-induced C57BL/6 mouse model of acute lung injury assessed as reduction in VCAM-1 mRNA expression in lung tissue after 6 hrs by qRT-PCR analysis; format: functional, organism-based; summary of the method: as §4
Peritoneal macrophage [25] = assay: Antiinflammatory activity in C57BL/6 mouse primary peritoneal macrophages assessed as inhibition of LPS-induced IL-6 mRNA expression preincubated for 30 mins followed by LPS stimulation and measured after 6 hrs by qRT-PCR analysis; format: functional, cell-based; summary of the method: as §2
Mus musculus [26] = assay: Antiinflammatory activity in oral dosed LPS-induced C57BL/6 mouse model of acute lung injury assessed as reduction in TNFalpha levels in serum for 3 days followed by LPS-stimulation measured after 6 hrs; format: functional, organism-based; summary of the method: as §3
Mus musculus [27] = assay: Antiinflammatory activity in LPS-induced C57BL/6 mouse model of acute lung injury assessed as restoration of normal alveolar structure at 10 to 20 mg/kg/day, po for 3 days followed by LPS-stimulation measured after 6 hrs by haematoxylin and eosin staining-based light microscopic analysis; format: functional, organism-based; summary of the method: as §3

pIC50 (Peritoneal macrophage [1]; C57BL/6, Peritoneal macrophage): 6.15
pIC50 (Peritoneal macrophage [11]; C57BL/6, Peritoneal macrophage): 5.91
inhibition (Mus musculus [13]): Active
inhibition (Mus musculus [16]): Active
inhibition (Mus musculus [18]): Active
Stability [23]: Stable
Compound: O=C(Nc1ccc2c(c1)CCC2)c1cc(O)c(O)c(O)c1
inhibition (Peritoneal macrophage [1]): Dose-dependent effect
inhibition (Peritoneal macrophage [2]): Dose-dependent effect
inhibition at 10 µM (Peritoneal macrophage [3]): 89%
inhibition (Peritoneal macrophage [4]): Dose-dependent effect
inhibition at 10 µM (Peritoneal macrophage [5]): 72.2%
inhibition (Mus musculus [6]): Dose-dependent effect
inhibition (Peritoneal macrophage [7]): Dose-dependent effect
Activity (Mus musculus [8]): Active
Activity (Mus musculus [9]): Active
inhibition (Mus musculus [10]): Dose-dependent effect
inhibition (Peritoneal macrophage [11]): Dose-dependent effect
Activity (Mus musculus [12]): Active
Activity (Mus musculus [14]): Active
Activity (Mus musculus [15]): Active
inhibition (Peritoneal macrophage [17]): Dose-dependent effect
Activity (Mus musculus [19]): Active
Activity (Mus musculus [20]): Active
Activity (BEAS-2B): Non-Toxic
inhibition (Mus musculus [21]): Dose-dependent effect
Activity (Mus musculus [22]): Active
Activity (Mus musculus [24]): Active
inhibition (Peritoneal macrophage [25]): Dose-dependent effect
inhibition (Mus musculus [26]): Dose-dependent effect
Activity (Mus musculus [27]): Active
